# Results reported in PMC5896666 (Drug Design, Development and Therapy, 2018).
# Experiments:
# EJ cells [1] = assay: Annexin V-FITC/PI staining flow cytometry of apoptosis; assay type: cell-based, human; settings: for Percentage of apoptotic cells (Annexin V-FITC/PI flow cytometry) / Effect of caspase inhibitors on induced apoptosis: 1.0 μM, 24 h; for Percentage of apoptotic cells (Annexin V-FITC/PI flow cytometry): mean ± SD; for Effect of caspase inhibitors on induced apoptosis: with 20 μM Z-LEHD-FMK or z-DEVD-fmk (Ac-DEVD-CHO)
# In short: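 EJ cells were seeded at 1×10^6 per well, left overnight, then given 1.0 μM test compound for 24 h. Some wells also received 20 μM caspase-3 (Ac-DEVD-CHO) or caspase-9 (Z-LEHD-FMK) inhibitor, or a 2 h pretreatment with 5 mM NAC. Harvested cells were stained with Annexin V-FITC/PI and read by flow cytometry for percent apoptotic cells. Mean ± SD of triplicates.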
# EJ cells [2] = assay: Colony-formation assay; assay type: cell-based, human; settings: 1.0 μM, 24 h, then 10 days growth
# In short: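 EJ cells at 1×10^6 per well given 1.0 μM test compound for 24 h. Harvested and replated at 5×10^2 cells per well in fresh 10% FBS medium, then grown 10 days. Colonies fixed, stained with 1% crystal violet in 10% methanol and counted blinded under a microscope. Mean ± SD of triplicates.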
# Bcl-2 = assay: Western blotting analysis of Bcl-2; assay type: cell-based, human; settings: EJ cells, 1.0 μM, 24 h
# In short: (§1)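 EJ cells received 1.0 μM test compound for 24 h, with or without 2 h pretreatment with 5 mM NAC. Lysed in RIPA with protease inhibitor; 30 μg protein (BCA) run on 10–12% SDS-PAGE and moved to PVDF. Blocked 30 min at room temperature in TBS, 0.1% Triton X-100, 5% milk. Primary antibody overnight at 4 °C, HRP secondary 1 h, ECL detection. GAPDH loading control.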
# caspase-9 = assay: Caspase-9 activity measurement in cell lysates; assay type: cell-based, human; settings: EJ cells, 1.0 μM, 24 h, vs control and TAT-treated cells
# In short: (§2)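 EJ cells treated for 24 h with 1.0 μM test compound. Lysates were mixed with buffer containing pNA substrate added at 2 mM: Ac-DEVD-pNA for caspase-3, Ac-LEHD-pNA for caspase-9. Incubated 4 h at 37 °C in the dark, then absorbance read at 405 nm. Activity given as ratio of treated to untreated control cells.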
# [3] = test system: human immortalized uroepithelium cell line SV-HUC-1; assay: Cell viability MTT assay; assay type: cell-based; settings: SV-HUC-1 normal uroepithelium cells
# In short: (§3)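 Cells seeded at 5×10^3 per well: EJ in RPMI 1640, SV-HUC-1 in F-12K, both with 10% FBS. Test compound came from 25 mmol/L DMSO stock diluted in serum-free medium or PBS. Series run at graded concentrations for 24 h, or at 1.0 μM over varying times. MTT added for 4 h at 37 °C, formazan dissolved in DMSO, A570 read. Viability relative to untreated (100%); ≥3 repeats.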
# EJ cells [4] = assay: AO/EB dual staining, morphological assessment of apoptotic cells; assay type: cell-based, human; settings: 1.0 μM, 24 h, mean ± SD
# In short: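 EJ cells (RPMI 1640, 10% FBS, 37 °C, 5% CO2) exposed to 1.0 μM test compound for 24 h, then trypsinised, pelleted and PBS-washed. Stained with 100 μg/mL AO and 100 μg/mL EB for 10 min at 4 °C in the dark. Scored by fluorescence microscopy for nuclear condensation and shrinkage. Apoptotic rate = apoptotic cells/total counted. Mean ± SD of triplicates.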
# EJ cells [5] = assay: EdU incorporation assay; assay type: cell-based, human; settings: 1.0 μM, 24 h, then 50 μM EdU 4 h
# In short: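 EJ cells at 5×10^3 per well treated 24 h with 1.0 μM test compound, washed, then labelled with 50 μM EdU for 4 h at 37 °C in the dark. Fixed in 4% formaldehyde 15 min at room temperature, permeabilised in 0.5% Triton X-100 20 min. Apollo cocktail 30 min, Hoechst 33342 30 min, fluorescence microscopy. Mean ± SD of triplicates.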
# Bax = assay: Western blotting analysis of Bax; assay type: cell-based, human; settings: EJ cells, 1.0 μM, 24 h
# In short: as §1
# [6] = test system: human bladder cancer EJ cell line; assay: Cell viability MTT assay; assay type: cell-based
# In short: as §3
# [7] = test system: ROS production in EJ cells; assay: Intracellular reactive oxygen species detection; assay type: cell-based, human; settings: 1.0 μM, 24 h, DCFH-DA, fluorescence microplate reader
# In short: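 EJ cells, with or without 2 h pretreatment with 5 mM NAC, were given 1.0 μM test compound for 24 h. After PBS washes, loaded with 10 μM DCFH-DA for 30 min at 37 °C and washed again. Imaged by fluorescence microscopy and quantified on a plate reader (ex 485/em 520 nm). Values given as percent of control.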
# caspase-3 = assay: Caspase-3 activity measurement in cell lysates; assay type: cell-based, human; settings: EJ cells, 1.0 μM, 24 h, vs control and TAT-treated cells
# In short: as §2
# [8] = Equilibrium solubility assay; assay type: physicochemical; settings: shake-flask, distilled water pH 7.0, 37°C, UV spectrophotometry; stayed at this level for 6-24 h
Compound,"Effect on apoptosis, NAC treatment alone (EJ cells [1]; 5 mM NAC in the absence of GA and GA-TAT)",Colony growth (EJ cells [2]),Bcl-2 protein level (Bcl-2),Caspase-9 activity (caspase-9),Effect on cell viability [3],Percentage of apoptotic cells (AO/EB) (EJ cells [4]),Number of EdU+ cells (EJ cells [5]),Bax expression level (Bax),"Concentration inducing clear cytotoxic effects ([6]; EJ cells, MTT)","IC50 ([6]; Homo sapiens, EJ, 24 h, read-out: 50% inhibitory concentration (IC50))",ROS production [7],Caspase-3 activity (caspase-3),Percentage of apoptotic cells (Annexin V-FITC/PI flow cytometry) (EJ cells [1]),Effect of caspase inhibitors on induced apoptosis (EJ cells [1]),Stirring time at which solubility reached its peak [8]
"CC(=O)N[C@@H](CS)C(=O)O [NAC, N-acetyl-L-cysteine]",did not significantly affect apoptosis,,,,,,,,,,,,,,
"CC(C)=CCC[C@]1(C)C=Cc2c(O)c3c(c(CC=C(C)C)c2O1)O[C@]12C(=C[C@@H]4C[C@H]1C(C)(C)O[C@@]2(C/C=C(/C)C(=O)O)C4=O)C3=O [GA, Gambogic acid]",,significantly decreased,not affected,increased,nearly unaffected,19.18%±4.35%,significantly reduced,upregulated,1000 nM,4.95 µM,substantially increased,increased,21.3%±2.27%,completely suppressed,
CC(C)=CCC[C@]1(C)C=Cc2c(O)c3c(c(CC=C(C)C)c2O1)O[C@]12C(=C[C@@H]4C[C@H]1C(C)(C)O[C@@]2(C/C=C(/C)C(=O)N[C@@H](CS)C(=O)N[C@@H](Cc1ccc(O)cc1)C(=O)NCC(=O)N[C@@H](CCCNC(=N)N)C(=O)N[C@@H](CCCCN)C(=O)N[C@@H](CCCCN)C(=O)N[C@@H](CCCNC(=N)N)C(=O)N[C@@H](CCCNC(=N)N)C(=O)N[C@@H](CCC(N)=O)C(=O)N[C@@H](CCCNC(=N)N)C(=O)N[C@@H](CCCNC(=N)N)C(=O)N[C@@H](CCCNC(=N)N)C(=O)O)C4=O)C3=O [GA-TAT],,further reduced,downregulated,further enhanced,nearly unaffected,42.15%±5.23%,markedly less,upregulated,,,significantly higher,further enhanced,46.4%±4.86%,partially inhibited,4 h
